Laboratory results taken from ChEMBL document CHEMBL1143889, “N-Phenyl and N-phenylalkyl-maleimides acting against Candida spp.: time-to-kill, stability, interaction with maleamic acids” (2008).
Values after ≈ are worked out from the molar mass of the structure shown. Active and inactive are the calls of the source. The rule behind the calls is not given here.

What was measured:
[1] = tested on: Clavispora lusitaniae; assay: Antifungal activity against Candida lusitaniae C 131-2000 after 48 hrs by CLSI M27-A2 method; type: functional
In short: (§1)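 Broth microdilution per CLSI M27-A2 in RPMI-1640, with twofold dilutions giving final 250–0.98 µg/mL. The inoculum was modified to 1–5 × 10⁴ CFU/mL instead of 1–5 × 10³, with ketoconazole and amphotericin B as positive controls. MIC was the lowest concentration giving total growth inhibition, read visually. Strains were grown on Sabouraud-chloramphenicol agar for 24 h at 37 °C.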

[2] = tested on: Candida tropicalis; assay: Antifungal activity against Candida tropicalis C 137-1997 after 48 hrs by CLSI M27-A2 method; type: functional; in short: as §1
[3] = tested on: Candida albicans; assay: Antifungal activity against Candida albicans ATCC 10231 after 48 hrs by CLSI M27-A2 method; type: functional; conditions: ATCC 10231, 48 h; in short: as §1
[4] = tested on: Candida albicans; assay: Antifungal activity against Candida albicans ATCC 10231 pre-incubated for 5 days analysed after 24 hrs by CLSI M27-A2 method; type: functional
In short: (§2)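 Twofold maleimide dilutions (1000–0.98 µg/mL) in complete M27-A2 medium without inoculum were held at 37 °C, with one plate row filled on each of 7 consecutive days to give 0–7 days of pre-incubation. All wells were then inoculated with C. albicans ATCC 10231 at 1–5 × 10⁴ CFU/mL and incubated for 24 h at 37 °C. MIC was read per row, in duplicate.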

[5] = tested on: Candida albicans; assay: Antifungal activity against Candida albicans C 126-2000 after 48 hrs by CLSI M27-A2 method; type: functional; in short: as §1
[6] = tested on: Pichia kudriavzevii; assay: Antifungal activity against Candida krusei C 117-2000 after 48 hrs by CLSI M27-A2 method; type: functional; in short: as §1
[7] = tested on: Candida albicans; assay: Antifungal activity against Candida albicans ATCC 10231 pre-incubated for 3 days analysed after 24 hrs by CLSI M27-A2 method; type: functional; in short: as §2
[8] = tested on: Torulaspora delbrueckii; assay: Antifungal activity against Candida coliculosa C 122-2000 after 48 hrs by CLSI M27-A2 method; type: functional; in short: as §1
[9] = tested on: Kluyveromyces marxianus; assay: Antifungal activity against Candida kefyr C 123-2000 after 48 hrs by CLSI M27-A2 method; type: functional; in short: as §1
[10] = tested on: Candida albicans; assay: Antifungal activity against Candida albicans ATCC 10231 preincubated for 7 days analysed after 24 hrs by CLSI M27-A2 method; type: functional; in short: as §2
[11] = tested on: Candida albicans; assay: Antifungal activity against Candida albicans ATCC 10231 within 90 mins by time-to-kill study; type: functional, organism-based
In short: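 C. albicans ATCC 10231 (2–2.5 × 10⁴ CFU/mL) in 5 mL RPMI-1640 was exposed to 1× MFC of compound at 37 °C with agitation. 10 µL samples taken at 0, 30, 60, 90 and 120 min, and at 4, 8, 12 and 24 h, were plated on drug-free SDA and colonies counted after 24–48 h at 37 °C. Run in duplicate.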

[12] = tested on: Candida albicans; assay: Antifungal activity against Candida albicans ATCC 10231 pre-incubated for 2 days analysed after 24 hrs by CLSI M27-A2 method; type: functional; in short: as §2
[13] = tested on: Candida albicans; assay: Antifungal activity against Candida albicans ATCC 10231 after 24 hrs by CLSI M27-A2 method; type: functional; conditions: ATCC 10231, 24 h; in short: as §1
[14] = tested on: Candida albicans; assay: Antifungal activity against Candida albicans C 130-2000 after 48 hrs by CLSI M27-A2 method; type: functional; in short: as §1
[15] = tested on: Candida albicans; assay: Antifungal activity against Candida albicans ATCC 10231 pre-incubated for 4 days analysed after 24 hrs by CLSI M27-A2 method; type: functional; in short: as §2
[16] = tested on: Candida albicans; assay: Antifungal activity against Candida albicans C 127-2000 after 48 hrs by CLSI M27-A2 method; type: functional; in short: as §1
[17] = tested on: Candida albicans; assay: Antifungal activity against Candida albicans ATCC 10231 pre-incubated for 6 days analysed after 24 hrs by CLSI M27-A2 method; type: functional; in short: as §2
[18] = tested on: Candida albicans; assay: Antifungal activity against Candida albicans ATCC 10231 pre-incubated for 1 day analysed after 24 hrs by CLSI M27-A2 method; type: functional; in short: as §2
[19] = tested on: Candida albicans; assay: Antifungal activity against Candida albicans C 125-2000 after 48 hrs by CLSI M27-A2 method; type: functional; in short: as §1
[20] = tested on: Candida albicans; assay: Antifungal activity against Candida albicans C 128-2000 after 48 hrs by CLSI M27-A2 method; type: functional; in short: as §1
[21] = tested on: Candida albicans; assay: Antifungal activity against Candida albicans C 129-2000 after 48 hrs by CLSI M27-A2 method; type: functional; in short: as §1
[22] = tested on: Candida parapsilosis; assay: Antifungal activity against Candida parapsilosis C 124-2000 after 48 hrs by CLSI M27-A2 method; type: functional; conditions: Lodderomyces parapsilosis; in short: as §1
[23] = tested on: Nakaseomyces glabratus; assay: Antifungal activity against Candida glabrata C 115-2000 after 48 hrs by CLSI M27-A2 method; type: functional; in short: as §1

## O=C1C=CC(=O)N1CCCCc1ccccc1
[1]
  MFC: 3.9 µg/mL (≈ 17 µM)
  MIC: 3.9 µg/mL (≈ 17 µM)
[2]
  MFC: 32.2 µg/mL (≈ 141 µM)
  MIC: 15.8 µg/mL (≈ 68.7 µM)
[3]
  MFC: 7.8 µg/mL (≈ 34 µM)
  MIC: 3.9 µg/mL (≈ 17 µM)
[4]
  MIC: 125 µg/mL (≈ 545 µM)
[5]
  MFC: 1.95 µg/mL (≈ 8.5 µM)
  MIC: 0.97 µg/mL (≈ 4.23 µM)
[6]
  MFC: 15.8 µg/mL (≈ 68.7 µM)
  MIC: 7.8 µg/mL (≈ 34 µM)
[7]
  MIC: 15.8 µg/mL (≈ 68.7 µM)
[8]
  MFC: 3.9 µg/mL (≈ 17 µM)
  MIC: 3.9 µg/mL (≈ 17 µM)
[9]
  MFC: 7.81 µg/mL (≈ 34.1 µM)
  MIC: 1.95 µg/mL (≈ 8.5 µM)
[10]
  MIC: 1000 µg/mL (≈ 4360 µM)
[11]
  Activity: Active
[12]
  MIC: 3.9 µg/mL (≈ 17 µM)
[13]
  MIC: 3.9 µg/mL (≈ 17 µM)
[14]
  MFC: 3.9 µg/mL (≈ 17 µM)
  MIC: 1.95 µg/mL (≈ 8.5 µM)
[15]
  MIC: 31.2 µg/mL (≈ 136 µM)
[16]
  MFC: 3.9 µg/mL (≈ 17 µM)
  MIC: 1.95 µg/mL (≈ 8.5 µM)
[17]
  MIC: 250 µg/mL (≈ 1090 µM)
[18]
  MIC: 3.9 µg/mL (≈ 17 µM)
[19]
  MFC: 1.95 µg/mL (≈ 8.5 µM)
  MIC: 0.97 µg/mL (≈ 4.23 µM)
[20]
  MFC: 1.95 µg/mL (≈ 8.5 µM)
  MIC: 0.97 µg/mL (≈ 4.23 µM)
[21]
  MFC: 1.95 µg/mL (≈ 8.5 µM)
  MIC: 0.97 µg/mL (≈ 4.23 µM)
[22]
  MFC: 7.8 µg/mL (≈ 34 µM)
  MIC: 1.95 µg/mL (≈ 8.5 µM)
[23]
  MFC: 3.9 µg/mL (≈ 17 µM)
  MIC: 1.95 µg/mL (≈ 8.5 µM)

## CC(=O)N1CCN(c2ccc(OCC3COC(Cn4ccnc4)(c4ccc(Cl)cc4Cl)O3)cc2)CC1 (configuration not stated) [KETOCONAZOLE]
[1]
  MIC: 25 µg/mL (≈ 47 µM)
[2]
  MIC: 0.12 µg/mL (≈ 0.226 µM)
[3]
  MIC: 0.5 µg/mL (≈ 0.941 µM)
[5]
  MIC: 1.56 µg/mL (≈ 2.94 µM)
[6]
  MIC: 50 µg/mL (≈ 94.1 µM)
[8]
  MIC: 0.78 µg/mL (≈ 1.47 µM)
[9]
  MIC: 0.78 µg/mL (≈ 1.47 µM)
[14]
  MIC: 6.25 µg/mL (≈ 11.8 µM)
[16]
  MIC: 6.25 µg/mL (≈ 11.8 µM)
[19]
  MIC: 6.25 µg/mL (≈ 11.8 µM)
[20]
  MIC: 6.25 µg/mL (≈ 11.8 µM)
[21]
  MIC: 12.5 µg/mL (≈ 23.5 µM)
[22]
  MIC: 0.78 µg/mL (≈ 1.47 µM)
[23]
  MIC: 1.56 µg/mL (≈ 2.94 µM)

## O=C(O)/C=C\C(=O)NCCCCc1ccccc1
[1]
  MIC: > 250 µg/mL
[2]
  MIC: > 250 µg/mL
[3]
  MIC: > 250 µg/mL
[5]
  MIC: > 250 µg/mL
[6]
  MIC: > 250 µg/mL
[8]
  MIC: > 250 µg/mL
[9]
  MIC: > 250 µg/mL
[14]
  MIC: > 250 µg/mL
[16]
  MIC: > 250 µg/mL
[19]
  MIC: > 250 µg/mL
[20]
  MIC: > 250 µg/mL
[21]
  MIC: > 250 µg/mL
[22]
  MIC: > 250 µg/mL
[23]
  MIC: > 250 µg/mL

## C[C@@H]1[C@H](O)[C@@H](C)/C=C/C=C/C=C/C=C/C=C/C=C/C=C/[C@H](O[C@@H]2O[C@H](C)[C@@H](O)[C@H](N)[C@@H]2O)C[C@@H]2O[C@](O)(C[C@@H](O)C[C@@H](O)[C@H](O)CC[C@@H](O)C[C@@H](O)CC(=O)O[C@H]1C)C[C@H](O)[C@H]2C(=O)O [AMPHOTERICIN B]
[1]
  MIC: 0.39 µg/mL (≈ 0.422 µM)
[2]
  MIC: 0.12 µg/mL (≈ 0.13 µM)
[3]
  MIC: 1 µg/mL (≈ 1.08 µM)
[5]
  MIC: 1.56 µg/mL (≈ 1.69 µM)
[6]
  MIC: 0.39 µg/mL (≈ 0.422 µM)
[8]
  MIC: 0.39 µg/mL (≈ 0.422 µM)
[9]
  MIC: 0.78 µg/mL (≈ 0.844 µM)
[14]
  MIC: 0.39 µg/mL (≈ 0.422 µM)
[16]
  MIC: 0.78 µg/mL (≈ 0.844 µM)
[19]
  MIC: 0.78 µg/mL (≈ 0.844 µM)
[20]
  MIC: 1.56 µg/mL (≈ 1.69 µM)
[21]
  MIC: 0.78 µg/mL (≈ 0.844 µM)
[22]
  MIC: 0.78 µg/mL (≈ 0.844 µM)
[23]
  MIC: 0.39 µg/mL (≈ 0.422 µM)

## O=C(O)/C=C\C(=O)NCc1ccccc1
[1]
  MIC: > 250 µg/mL
[2]
  MIC: > 250 µg/mL
[3]
  MIC: > 250 µg/mL
[5]
  MIC: > 250 µg/mL
[6]
  MIC: > 250 µg/mL
[8]
  MIC: > 250 µg/mL
[9]
  MIC: > 250 µg/mL
[14]
  MIC: > 250 µg/mL
[16]
  MIC: > 250 µg/mL
[19]
  MIC: > 250 µg/mL
[20]
  MIC: > 250 µg/mL
[21]
  MIC: > 250 µg/mL
[22]
  MIC: > 250 µg/mL
[23]
  MIC: > 250 µg/mL

## O=C(O)/C=C\C(=O)Nc1ccccc1
[1]
  MIC: > 250 µg/mL
[2]
  MIC: > 250 µg/mL
[3]
  MIC: > 250 µg/mL
[5]
  MIC: > 250 µg/mL
[6]
  MIC: > 250 µg/mL
[8]
  MIC: > 250 µg/mL
[9]
  MIC: > 250 µg/mL
[14]
  MIC: > 250 µg/mL
[16]
  MIC: > 250 µg/mL
[19]
  MIC: > 250 µg/mL
[20]
  MIC: > 250 µg/mL
[21]
  MIC: > 250 µg/mL
[22]
  MIC: > 250 µg/mL
[23]
  MIC: > 250 µg/mL
